The source made the active and inactive calls. The rule behind the calls is not given here.
Columns and labels:
Assay type in all cases: functional
OVCAR-5 = test: Growth inhibition of human OVCAR5 cells
How it was run: (§1)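 Five-dose testing was run within the NCI (Bethesda) in vitro Anticancer Screen Program on a panel of 53 human tumour cell lines from nine cancer types. Growth inhibition is reported as GI50.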

[1] = Growth inhibition of human RPMI8266 cells; how it was run: as §1
MCF7 [2] = test: Cell cycle arrest in human MCF7 cells assessed as accumulation at G2/M phase at 30 uM after 24 hrs by FACS analysis
How it was run: (§2)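 MCF-7 cells were treated at 30 µM for 24 h alongside a DMSO control. Fractions in G0, G1, S and G2/M phases were measured by FACS, and values are means of three experiments.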

SF-268 = test: Growth inhibition of human SF268 cells; how it was run: as §1
HCT-116 = test: Growth inhibition of human HCT116 cells; how it was run: as §1
EKVX = test: Growth inhibition of human EKVX cells; how it was run: as §1
TK-10 = test: Growth inhibition of human TK10 cells
How it was run: (§3)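 Compounds that passed a preliminary screen were tested at five doses in the NCI (Bethesda) in vitro Anticancer Screen Program against a 53-line human tumour panel spanning leukemia, lung, colon, CNS, melanoma, ovarian, renal, prostate and breast. Growth inhibition is reported as GI50.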

OVCAR-8 = test: Growth inhibition of human OVCAR8 cells; how it was run: as §1
OVCAR-3 = test: Growth inhibition of human OVCAR-3 cells; how it was run: as §1
RXF 393 = test: Growth inhibition of human RXF393 cells; how it was run: as §1
MCF7 [3] = test: Cell cycle arrest in human MCF7 cells assessed as accumulation at G0 phase at 30 uM after 24 hrs by FACS analysis; how it was run: as §2
M14 = test: Growth inhibition of human M14 cells; how it was run: as §1
HCT-15 = test: Growth inhibition of human HCT15 cells; how it was run: as §1
SF-539 = test: Growth inhibition of human SF539 cells; how it was run: as §1
SK-MEL-2 = test: Growth inhibition of human SK-MEL-2 cells; how it was run: as §1
MCF7 [4] = test: Growth inhibition of human MCF7 cells; how it was run: as §1
MCF7 [5] = test: Cell cycle arrest in human MCF7 cells assessed as accumulation at G0 phase at 10 uM after 24 hrs by FACS analysis
How it was run: (§4)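 MCF-7 breast carcinoma cells were exposed to 10 µM test compound for 24 h, with DMSO as the vehicle control. Cell-cycle distribution was read by FACS as the percentage of cells in G0, G1, S and G2/M.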

NCI-H226 = test: Growth inhibition of human NCI-H226 cells; how it was run: as §1
UO-31 = test: Growth inhibition of human UO31 cells; how it was run: as §3
HT-29 = test: Growth inhibition of human HT-29 cells; how it was run: as §1
A549 = test: Growth inhibition of human A549 cells; how it was run: as §1
MCF7 [6] = test: Cell cycle arrest in human MCF7 cells assessed as accumulation at S phase at 30 uM after 24 hrs by FACS analysis; how it was run: as §2
786-0 = test: Growth inhibition of human 786-0 cells; how it was run: as §1
UACC-62 = test: Growth inhibition of human UACC62 cells; how it was run: as §3
MCF7 [7] = test: Cell cycle arrest in human MCF7 cells assessed as accumulation at G2/M phase at 10 uM after 24 hrs by FACS analysis; how it was run: as §4
ACHN = test: Growth inhibition of human ACHN cells; how it was run: as §1
SNB-75 = test: Growth inhibition of human SNB75 cells; how it was run: as §3
SNB-19 = test: Growth inhibition of human SNB19 cells; how it was run: as §3
SF-295 = test: Growth inhibition of human SF295 cells; how it was run: as §1
LOX IMVI = test: Growth inhibition of human LOXIMVI cells; how it was run: as §1
PC-3 = test: Growth inhibition of human PC3 cells; how it was run: as §1
COLO 205 = test: Growth inhibition of human COLO205 cells; how it was run: as §1
HCC 2998 = test: Growth inhibition of human HCC2998 cells; how it was run: as §1
MDA-MB-435 = test: Growth inhibition of human MDA-MB-435 cells; how it was run: as §1
CAKI-1 = test: Growth inhibition of human Caki1 cells; how it was run: as §1
Malme-3M = test: Growth inhibition of human MALME-3M cells; how it was run: as §1
HOP-62 = test: Growth inhibition of human HOP62 cells; how it was run: as §1
BT-549 = test: Growth inhibition of human BT549 cells; how it was run: as §1
Hs-578T = test: Growth inhibition of human Hs 578T cells; how it was run: as §1
MCF7 [8] = test: Cell cycle arrest in human MCF7 cells assessed as accumulation at S phase at 10 uM after 24 hrs by FACS analysis; how it was run: as §4
A498 = test: Growth inhibition of human A498 cells; how it was run: as §1
T47D = test: Growth inhibition of human T47D cells; how it was run: as §3
SK-OV-3 = test: Growth inhibition of human SKOV3 cells; how it was run: as §3
NCI-H322M = test: Growth inhibition of human NCI-H322M cells; how it was run: as §1
MDA-MB-231 = test: Growth inhibition of human MDA-MB-231 cells; how it was run: as §1
SK-MEL-5 = test: Growth inhibition of human SK-MEL-5 cells; how it was run: as §1
SW-620 = test: Growth inhibition of human SW620 cells; how it was run: as §3
SK-MEL-28 = test: Growth inhibition of human SK-MEL-28 cells; how it was run: as §1
NCI-H23 = test: Growth inhibition of human NCI-H23 cells; how it was run: as §1
MCF7 [9] = test: Cell cycle arrest in human MCF7 cells assessed as accumulation at G1 phase at 30 uM after 24 hrs by FACS analysis; how it was run: as §2
UACC-257 = test: Growth inhibition of human UACC257 cells; how it was run: as §3
NCI/ADR-RES = test: Growth inhibition of human NCI/ADR-RES cells; how it was run: as §1
KM12 = test: Growth inhibition of human KM12 cells; how it was run: as §1
U-251 = test: Growth inhibition of human U251 cells; how it was run: as §3
K562 = test: Growth inhibition of human K562 cells; how it was run: as §1
SN12C = test: Growth inhibition of human SN12C cells; how it was run: as §3
OVCAR-4 = test: Growth inhibition of human OVCAR4 cells; how it was run: as §1
NCI-H460 = test: Growth inhibition of human NCI-H460 cells; how it was run: as §1
MCF7 [10] = test: Cell cycle arrest in human MCF7 cells assessed as accumulation at G1 phase at 10 uM after 24 hrs by FACS analysis; how it was run: as §4
NCI-H522 = test: Growth inhibition of human NCI-H522 cells; how it was run: as §1

Question: For `COc1cc(/C=C/C(=O)c2cccc(-n3cc(-c4cc(OC)c(OC)c(OC)c4)[nH]c3=O)c2)cc(OC)c1OC`, which GI50 (OVCAR-5) is on record?
Answer: 4380 nM

Question: What about the GI50 [1] of the same molecule?
Answer: 230 nM

Question: And the Activity (MCF7 [2])?
Answer: 9.75%

Question: What about the GI50 (SF-268) of the same molecule?
Answer: 2200 nM

Question: What about the GI50 (HCT-116) of the same molecule?
Answer: 740 nM

Question: And the GI50 (EKVX)?
Answer: 9470 nM

Question: And the GI50 (TK-10)?
Answer: 3000 nM

Question: And the GI50 (OVCAR-8)?
Answer: 2320 nM

Question: What about the GI50 (OVCAR-3) of the same molecule?
Answer: 1480 nM

Question: What about the GI50 (RXF 393) of the same molecule?
Answer: 1620 nM

Question: What about the Activity (MCF7 [3]) of the same molecule?
Answer: 39.7%

Question: What about the GI50 (M14) of the same molecule?
Answer: 2120 nM

Question: What about the GI50 (HCT-15) of the same molecule?
Answer: 1890 nM

Question: And the GI50 (SF-539)?
Answer: 3120 nM

Question: And the GI50 (SK-MEL-2)?
Answer: 3020 nM

Question: What about the GI50 (MCF7 [4]) of the same molecule?
Answer: 470 nM

Question: What about the Activity (MCF7 [5]) of the same molecule?
Answer: 3.63%

Question: What about the GI50 (NCI-H226) of the same molecule?
Answer: 14400 nM

Question: What about the GI50 (UO-31) of the same molecule?
Answer: 960 nM

Question: What about the GI50 (HT-29) of the same molecule?
Answer: 1700 nM

Question: What about the GI50 (A549) of the same molecule?
Answer: 3030 nM

Question: And the Activity (MCF7 [6])?
Answer: 7.85%

Question: And the GI50 (786-0)?
Answer: 1590 nM

Question: What about the GI50 (UACC-62) of the same molecule?
Answer: 1870 nM

Question: What about the Activity (MCF7 [7]) of the same molecule?
Answer: 23.12%

Question: What about the GI50 (ACHN) of the same molecule?
Answer: 1740 nM

Question: And the GI50 (SNB-75)?
Answer: 5130 nM

Question: What about the GI50 (SNB-19) of the same molecule?
Answer: 4070 nM

Question: And the GI50 (SF-295)?
Answer: 4960 nM

Question: And the GI50 (LOX IMVI)?
Answer: 1230 nM

Question: What about the GI50 (PC-3) of the same molecule?
Answer: 2630 nM

Question: What about the GI50 (COLO 205) of the same molecule?
Answer: 1520 nM

Question: And the GI50 (HCC 2998)?
Answer: 1920 nM

Question: And the GI50 (MDA-MB-435)?
Answer: 2110 nM

Question: What about the GI50 (CAKI-1) of the same molecule?
Answer: 2890 nM

Question: What about the GI50 (Malme-3M) of the same molecule?
Answer: 1800 nM

Question: What about the GI50 (HOP-62) of the same molecule?
Answer: 3080 nM

Question: And the GI50 (BT-549)?
Answer: 1520 nM

Question: What about the GI50 (Hs-578T) of the same molecule?
Answer: inactive

Question: What about the Activity (MCF7 [8]) of the same molecule?
Answer: 25.65%

Question: What about the GI50 (A498) of the same molecule?
Answer: 20300 nM

Question: And the GI50 (T47D)?
Answer: 3080 nM

Question: What about the GI50 (SK-OV-3) of the same molecule?
Answer: 5120 nM

Question: And the GI50 (NCI-H322M)?
Answer: 3610 nM

Question: And the GI50 (MDA-MB-231)?
Answer: 4190 nM

Question: What about the GI50 (SK-MEL-5) of the same molecule?
Answer: 2760 nM

Question: What about the GI50 (SW-620) of the same molecule?
Answer: 1030 nM

Question: And the GI50 (SK-MEL-28)?
Answer: 1610 nM

Question: What about the GI50 (NCI-H23) of the same molecule?
Answer: 2000 nM

Question: What about the Activity (MCF7 [9]) of the same molecule?
Answer: 42.7%

Question: And the GI50 (UACC-257)?
Answer: 2220 nM

Question: What about the GI50 (NCI/ADR-RES) of the same molecule?
Answer: 2100 nM

Question: What about the GI50 (KM12) of the same molecule?
Answer: 1120 nM

Question: And the GI50 (U-251)?
Answer: 1230 nM

Question: What about the GI50 (K562) of the same molecule?
Answer: 590 nM

Question: And the GI50 (SN12C)?
Answer: 2750 nM

Question: And the GI50 (OVCAR-4)?
Answer: 3770 nM

Question: And the GI50 (NCI-H460)?
Answer: 1730 nM

Question: And the Activity (MCF7 [10])?
Answer: 47.6%

Question: What about the GI50 (NCI-H522) of the same molecule?
Answer: 1050 nM

— ChEMBL document CHEMBL1208778, “Synthesis and anti-cancer activity of chalcone linked imidazolones” (2010)
